{
  "source": "ChEMBL document CHEMBL5724801",
  "about": "“EUbOPEN Chemogenomics Library - Multiplex” (2024)",
  "key": {"[1]": {"tested_on": "HEK-293T", "test": "Multiplex assay against HEK293T", "format": "toxicity, cell-based", "details": "human", "method_in_brief": "(§1)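 Tubulin, mitochondrial-mass and membrane-permeability phenotypes are per cents of healthy-nucleus cells. Cells were gated by CellPathfinder machine learning into Hoechst high-intensity objects or normal cells, normal cells into healthy, pyknosed or fragmented nuclei, and pyknosed cells into mitotic or apoptotic. Before that, live cells stained at seeding with Hoechst33342, BioTracker Green Microtubule Cytoskeleton Dye, MitoTracker Red and Annexin V Alexa Fluor 680 were imaged on a CQ1 microscope at 37°C and 5% CO2 after compound addition.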"}, "[2]": {"tested_on": "U2OS", "test": "Multiplex assay against U2OS", "format": "toxicity, cell-based", "details": "human", "method_in_brief": "as §1"}, "[3]": {"details": "12 h, 1 µM, compound concentration 1 uM"}, "[4]": {"details": "12 h, 10 µM, compound concentration 10 uM"}, "[5]": {"details": "24 h, 1 µM, compound concentration 1 uM"}, "[6]": {"details": "24 h, 10 µM, compound concentration 10 uM"}, "[7]": {"details": "48 h, 1 µM, compound concentration 1 uM"}, "[8]": {"details": "48 h, 10 µM, compound concentration 10 uM"}},
  "note": "Values joined by “and” are separate entries in the source; they are usually repeats but may differ in a detail not shown here. Identical values can stand only once.",
  "data": [
    {"smiles": "O=C(O)Cc1ccccc1Nc1c(Cl)cccc1Cl", "note": "[DICLOFENAC]", "values": [
      {"measurement": "Population Apoptotic (%)", "setting": "[1]; [3]", "value": "36% and 52%"},
      {"measurement": "Population Fragmented Nuclei (%)", "setting": "[1]; [3]", "value": 7, "unit": "%"},
      {"measurement": "Population Healthy Nuclei (%)", "setting": "[1]; [3]", "value": "77% and 79%"},
      {"measurement": "Population Hoechst High Intensity Objects (%)", "setting": "[1]; [3]", "value": "5% and 10%"},
      {"measurement": "Population Membrane Permeable-Phenotype (%)", "setting": "[1]; [3]", "value": 0, "unit": "%"},
      {"measurement": "Population Mitochondria Different-Phenotype (%)", "setting": "[1]; [3]", "value": "53% and 61%"},
      {"measurement": "Population Mitotic Cells (%)", "setting": "[1]; [3]", "value": "63% and 47%"},
      {"measurement": "Population Normal (%)", "setting": "[1]; [3]", "value": "94% and 89%"},
      {"measurement": "Population Pyknosed Nuclei (%)", "setting": "[1]; [3]", "value": "14% and 13%"},
      {"measurement": "Population Tubulin-Different-Phenotype (%)", "setting": "[1]; [3]", "value": "32% and 23%"},
      {"measurement": "Total Cell Count", "setting": "[1]; [3]", "value": "376 and 324"},
      {"measurement": "Population Apoptotic (%)", "setting": "[1]; [4]", "value": "30% and 57%"},
      {"measurement": "Population Fragmented Nuclei (%)", "setting": "[1]; [4]", "value": 7, "unit": "%"},
      {"measurement": "Population Healthy Nuclei (%)", "setting": "[1]; [4]", "value": "77% and 75%"},
      {"measurement": "Population Hoechst High Intensity Objects (%)", "setting": "[1]; [4]", "value": "6% and 14%"},
      {"measurement": "Population Membrane Permeable-Phenotype (%)", "setting": "[1]; [4]", "value": 0, "unit": "%"},
      {"measurement": "Population Mitochondria Different-Phenotype (%)", "setting": "[1]; [4]", "value": "45% and 68%"},
      {"measurement": "Population Mitotic Cells (%)", "setting": "[1]; [4]", "value": "69% and 42%"},
      {"measurement": "Population Normal (%)", "setting": "[1]; [4]", "value": "93% and 85%"},
      {"measurement": "Population Pyknosed Nuclei (%)", "setting": "[1]; [4]", "value": "14% and 17%"},
      {"measurement": "Population Tubulin-Different-Phenotype (%)", "setting": "[1]; [4]", "value": 35, "unit": "%"},
      {"measurement": "Total Cell Count", "setting": "[1]; [4]", "value": "480 and 370"},
      {"measurement": "Population Apoptotic (%)", "setting": "[1]; [5]", "value": "30% and 45%"},
      {"measurement": "Population Fragmented Nuclei (%)", "setting": "[1]; [5]", "value": "7% and 6%"},
      {"measurement": "Population Healthy Nuclei (%)", "setting": "[1]; [5]", "value": "76% and 78%"},
      {"measurement": "Population Hoechst High Intensity Objects (%)", "setting": "[1]; [5]", "value": "3% and 10%"},
      {"measurement": "Population Membrane Permeable-Phenotype (%)", "setting": "[1]; [5]", "value": 0, "unit": "%"},
      {"measurement": "Population Mitochondria Different-Phenotype (%)", "setting": "[1]; [5]", "value": "44% and 37%"},
      {"measurement": "Population Mitotic Cells (%)", "setting": "[1]; [5]", "value": "69% and 54%"},
      {"measurement": "Population Normal (%)", "setting": "[1]; [5]", "value": "96% and 89%"},
      {"measurement": "Population Pyknosed Nuclei (%)", "setting": "[1]; [5]", "value": "15% and 14%"},
      {"measurement": "Population Tubulin-Different-Phenotype (%)", "setting": "[1]; [5]", "value": "24% and 9%"},
      {"measurement": "Total Cell Count", "setting": "[1]; [5]", "value": "456 and 418"},
      {"measurement": "Population Apoptotic (%)", "setting": "[1]; [6]", "value": "25% and 49%"},
      {"measurement": "Population Fragmented Nuclei (%)", "setting": "[1]; [6]", "value": 10, "unit": "%"},
      {"measurement": "Population Healthy Nuclei (%)", "setting": "[1]; [6]", "value": "77% and 75%"},
      {"measurement": "Population Hoechst High Intensity Objects (%)", "setting": "[1]; [6]", "value": "4% and 9%"},
      {"measurement": "Population Membrane Permeable-Phenotype (%)", "setting": "[1]; [6]", "value": 0, "unit": "%"},
      {"measurement": "Population Mitochondria Different-Phenotype (%)", "setting": "[1]; [6]", "value": "29% and 50%"},
      {"measurement": "Population Mitotic Cells (%)", "setting": "[1]; [6]", "value": "74% and 50%"},
      {"measurement": "Population Normal (%)", "setting": "[1]; [6]", "value": "95% and 90%"},
      {"measurement": "Population Pyknosed Nuclei (%)", "setting": "[1]; [6]", "value": "12% and 14%"},
      {"measurement": "Population Tubulin-Different-Phenotype (%)", "setting": "[1]; [6]", "value": "29% and 26%"},
      {"measurement": "Total Cell Count", "setting": "[1]; [6]", "value": "650 and 462"},
      {"measurement": "Population Apoptotic (%)", "setting": "[1]; [7]", "value": "23% and 33%"},
      {"measurement": "Population Fragmented Nuclei (%)", "setting": "[1]; [7]", "value": "11% and 15%"},
      {"measurement": "Population Healthy Nuclei (%)", "setting": "[1]; [7]", "value": "82% and 79%"},
      {"measurement": "Population Hoechst High Intensity Objects (%)", "setting": "[1]; [7]", "value": 2, "unit": "%"},
      {"measurement": "Population Membrane Permeable-Phenotype (%)", "setting": "[1]; [7]", "value": 1, "unit": "%"},
      {"measurement": "Population Mitochondria Different-Phenotype (%)", "setting": "[1]; [7]", "value": "22% and 16%"},
      {"measurement": "Population Mitotic Cells (%)", "setting": "[1]; [7]", "value": "76% and 66%"},
      {"measurement": "Population Normal (%)", "setting": "[1]; [7]", "value": 97, "unit": "%"},
      {"measurement": "Population Pyknosed Nuclei (%)", "setting": "[1]; [7]", "value": "6% and 4%"},
      {"measurement": "Population Tubulin-Different-Phenotype (%)", "setting": "[1]; [7]", "value": "15% and 10%"},
      {"measurement": "Total Cell Count", "setting": "[1]; [7]", "value": "730 and 697"},
      {"measurement": "Population Apoptotic (%)", "setting": "[1]; [8]", "value": 36, "unit": "%"},
      {"measurement": "Population Fragmented Nuclei (%)", "setting": "[1]; [8]", "value": "12% and 16%"},
      {"measurement": "Population Healthy Nuclei (%)", "setting": "[1]; [8]", "value": "80% and 75%"},
      {"measurement": "Population Hoechst High Intensity Objects (%)", "setting": "[1]; [8]", "value": "3% and 4%"},
      {"measurement": "Population Membrane Permeable-Phenotype (%)", "setting": "[1]; [8]", "value": "1% and 0%"},
      {"measurement": "Population Mitochondria Different-Phenotype (%)", "setting": "[1]; [8]", "value": "17% and 36%"},
      {"measurement": "Population Mitotic Cells (%)", "setting": "[1]; [8]", "value": 63, "unit": "%"},
      {"measurement": "Population Normal (%)", "setting": "[1]; [8]", "value": "96% and 95%"},
      {"measurement": "Population Pyknosed Nuclei (%)", "setting": "[1]; [8]", "value": 7, "unit": "%"},
      {"measurement": "Population Tubulin-Different-Phenotype (%)", "setting": "[1]; [8]", "value": "18% and 17%"},
      {"measurement": "Total Cell Count", "setting": "[1]; [8]", "value": "883 and 649"},
      {"measurement": "Population Apoptotic (%)", "setting": "[2]; [3]", "value": "90% and 84%"},
      {"measurement": "Population Fragmented Nuclei (%)", "setting": "[2]; [3]", "value": "15% and 13%"},
      {"measurement": "Population Healthy Nuclei (%)", "setting": "[2]; [3]", "value": "78% and 76%"},
      {"measurement": "Population Hoechst High Intensity Objects (%)", "setting": "[2]; [3]", "value": "5% and 0%"},
      {"measurement": "Population Membrane Permeable-Phenotype (%)", "setting": "[2]; [3]", "value": "4% and 5%"},
      {"measurement": "Population Mitochondria Different-Phenotype (%)", "setting": "[2]; [3]", "value": "4% and 2%"},
      {"measurement": "Population Mitotic Cells (%)", "setting": "[2]; [3]", "value": "10% and 15%"},
      {"measurement": "Population Normal (%)", "setting": "[2]; [3]", "value": "94% and 99%"},
      {"measurement": "Population Pyknosed Nuclei (%)", "setting": "[2]; [3]", "value": "6% and 10%"},
      {"measurement": "Population Tubulin-Different-Phenotype (%)", "setting": "[2]; [3]", "value": "4% and 2%"},
      {"measurement": "Total Cell Count", "setting": "[2]; [3]", "value": 164},
      {"measurement": "Population Apoptotic (%)", "setting": "[2]; [4]", "value": "75% and 72%"},
      {"measurement": "Population Fragmented Nuclei (%)", "setting": "[2]; [4]", "value": "20% and 14%"},
      {"measurement": "Population Healthy Nuclei (%)", "setting": "[2]; [4]", "value": "68% and 76%"},
      {"measurement": "Population Hoechst High Intensity Objects (%)", "setting": "[2]; [4]", "value": "2% and 3%"},
      {"measurement": "Population Membrane Permeable-Phenotype (%)", "setting": "[2]; [4]", "value": 8, "unit": "%"},
      {"measurement": "Population Mitochondria Different-Phenotype (%)", "setting": "[2]; [4]", "value": "4% and 3%"},
      {"measurement": "Population Mitotic Cells (%)", "setting": "[2]; [4]", "value": "25% and 27%"},
      {"measurement": "Population Normal (%)", "setting": "[2]; [4]", "value": "97% and 96%"},
      {"measurement": "Population Pyknosed Nuclei (%)", "setting": "[2]; [4]", "value": "11% and 9%"},
      {"measurement": "Population Tubulin-Different-Phenotype (%)", "setting": "[2]; [4]", "value": "4% and 8%"},
      {"measurement": "Total Cell Count", "setting": "[2]; [4]", "value": 258},
      {"measurement": "Population Apoptotic (%)", "setting": "[2]; [5]", "value": "92% and 87%"},
      {"measurement": "Population Fragmented Nuclei (%)", "setting": "[2]; [5]", "value": "15% and 19%"},
      {"measurement": "Population Healthy Nuclei (%)", "setting": "[2]; [5]", "value": "76% and 70%"},
      {"measurement": "Population Hoechst High Intensity Objects (%)", "setting": "[2]; [5]", "value": "4% and 3%"},
      {"measurement": "Population Membrane Permeable-Phenotype (%)", "setting": "[2]; [5]", "value": "2% and 5%"},
      {"measurement": "Population Mitochondria Different-Phenotype (%)", "setting": "[2]; [5]", "value": 2, "unit": "%"},
      {"measurement": "Population Mitotic Cells (%)", "setting": "[2]; [5]", "value": "7% and 12%"},
      {"measurement": "Population Normal (%)", "setting": "[2]; [5]", "value": "95% and 96%"}
    ]}
  ]
}
